Test results as given in ChEMBL document CHEMBL1124187, “Nucleosides. 150. Synthesis and some biological properties of 5-monofluoromethyl, 5-difluoromethyl, and 5-trifluoromethyl derivatives of 2'-deoxyuridine and 2'-deoxy-2'-fluoro-beta-D-arabinofuranosyluracil” (1988).

What was measured:
HL-60 [1] = experiment: Growth inhibition against HL-60 after 72 hours incubation period; assay type: functional; conditions: Homo sapiens, HL-60, 72 h; read-out: ID50 (the source's name)
Summary of the method: (§1)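 HL-60 cell growth inhibition; ID50 derived from six concentrations of each nucleoside using the median-effect equation and plot.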

Human alphaherpesvirus 2 = experiment: Effective dose required for antiherpes activity against HSV-2(G) strain; assay type: functional; conditions: read-out: ED50 (the source's name)
HL-60 [2] = experiment: Growth inhibition against HL-60 after 24 hours incubation period; assay type: functional; conditions: Homo sapiens, HL-60, 24 h; read-out: ID50 (the source's name); summary of the method: as §1
Human alphaherpesvirus 1 = experiment: Effective dose required for antiherpes activity against HSV-1(F) strain; assay type: functional; conditions: read-out: ED50 (the source's name)
HL-60 [3] = experiment: Growth inhibition against HL-60 after 48 hours incubation period; assay type: functional; conditions: Homo sapiens, HL-60, 48 h; read-out: ID50 (the source's name); summary of the method: as §1
[4] = target: Thymidylate synthase (Mus musculus) (UniProt P07607); experiment: The compound was tested for inhibition of thymidylate synthase (TS) in L1210 cells; assay type: cell-based
Thymidylate synthase (Mus musculus), sequence (P07607 whole entry, looked up): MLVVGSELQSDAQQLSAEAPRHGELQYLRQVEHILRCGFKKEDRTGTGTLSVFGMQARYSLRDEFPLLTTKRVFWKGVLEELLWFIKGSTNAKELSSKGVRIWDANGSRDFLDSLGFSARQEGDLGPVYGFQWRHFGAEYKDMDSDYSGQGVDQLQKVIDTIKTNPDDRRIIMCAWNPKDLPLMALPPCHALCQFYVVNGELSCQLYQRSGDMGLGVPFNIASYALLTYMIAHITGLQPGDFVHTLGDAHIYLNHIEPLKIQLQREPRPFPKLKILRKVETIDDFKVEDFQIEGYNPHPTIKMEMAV
Summary of the method: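 In situ thymidylate synthase activity in intact L1210 cells, measured as tritium released from [5-3H]UDR. Reported as ID50.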

HL-60 [5] = experiment: The compound was tested for [3H]TdR incorporation into DNA in HL-60 cells; assay type: functional; conditions: Homo sapiens, HL-60, 30 min; read-out: ID50 (the source's name)
Summary of the method: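 HL-60 cells labelled with [methyl-3H]TDR (1 µCi, 0.02 µM) for 30 min, then label incorporated into DNA measured. ID50 derived from six nucleoside concentrations using the median-effect equation and plot.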

Homo sapiens = organism: Homo sapiens; experiment: Growth inhibition against HL-60 after 24 hr incubation period; assay type: functional; summary of the method: as §1

Row | Compound | IC50 (HL-60 [1]) | EC50 (Human alphaherpesvirus 2) | IC50 (HL-60 [2]) | EC50 (Human alphaherpesvirus 1) | IC50 (HL-60 [3]) | ID50 [4] | IC50 (HL-60 [5]) | ID50 (Homo sapiens)
1 | CC(=O)OC[C@H]1O[C@@H](n2cc(C)c(=O)[nH]c2=O)[C@@H](F)[C@@H]1OC(C)=O | 119 µM | 1.23 µM | > 1000 µM | 0.44 µM | 209 µM | – | – | –
2 | Cc1cn([C@H]2C[C@H](O)[C@@H](CO)O2)c(=O)[nH]c1=O [DOXRIBTIMINE] | 336 µM | > 1000 µM | 901 µM | > 1000 µM | 461 µM | 75 µM | 0.61 µM | –
3 | O=Cc1cn([C@@H]2O[C@H](CO)[C@@H](O)[C@@H]2F)c(=O)[nH]c1=O | – | – | – | – | – | > 1000 µM | – | –
4 | CC(=O)OC[C@H]1O[C@@H](n2cc(C(F)F)c(=O)[nH]c2=O)[C@@H](F)[C@@H]1OC(C)=O | 40 µM | 2.16 µM | – | 0.71 µM | 83 µM | – | – | 257 µM
5 | Cc1cn([C@@H]2O[C@H](CO)[C@@H](O)[C@@H]2F)c(=O)[nH]c1=O [5-METHYL-2'-FLUOROARAURACIL] | 25 µM | 0.07 µM | 136 µM | 0.07 µM | 51 µM | > 1000 µM | 20 µM | –
6 | CC(=O)OC[C@H]1O[C@@H](n2cc(CF)c(=O)[nH]c2=O)[C@@H](F)[C@@H]1OC(C)=O | 312 µM | 5.19 µM | 860 µM | 2.43 µM | 500 µM | – | – | –
7 | CC(=O)OC[C@H]1O[C@@H](n2cc(C(F)(F)F)c(=O)[nH]c2=O)C[C@@H]1OC(C)=O | 8.5 µM | 16.3 µM | 501 µM | 4.7 µM | 19 µM | – | – | –
8 | O=c1[nH]c(=O)n([C@H]2C[C@H](O)[C@@H](CO)O2)cc1CO | – | – | – | – | – | > 1000 µM | – | –
9 | O=c1[nH]c(=O)n([C@@H]2O[C@H](CO)[C@@H](O)[C@@H]2F)cc1CF | 119 µM | 0.8 µM | 995 µM | 0.68 µM | 202 µM | > 1000 µM | 189 µM | –
10 | O=c1[nH]c(=O)n([C@@H]2O[C@H](CO)[C@@H](O)[C@@H]2F)cc1CO | 1920 µM | 5.5 µM | > 5000 µM | 2 µM | 1160 µM | > 1000 µM | – | –
11 | O=c1[nH]c(=O)n([C@H]2C[C@H](O)[C@@H](CO)O2)cc1CF | > 1000 µM | > 100 µM | 178 µM | > 100 µM | > 1000 µM | 11 µM | 18.6 µM | –
12 | O=c1[nH]c(=O)n([C@H]2C[C@H](O)[C@@H](CO)O2)cc1C(F)(F)F [TRIFLURIDINE] | 0.14 µM | 1.88 µM | 1.5 µM | 0.77 µM | 1.7 µM | 0.035 µM | 14 µM | –
13 | O=c1[nH]c(=O)n([C@H]2C[C@H](O)[C@@H](CO)O2)cc1C(F)F | 0.12 µM | 1.17 µM | 4 µM | 0.8 µM | 1.25 µM | 0.063 µM | 5.1 µM | –
14 | O=c1[nH]c(=O)n([C@@H]2O[C@H](CO)[C@@H](O)[C@@H]2F)cc1C(F)F | 6.6 µM | 1.04 µM | 97 µM | 0.34 µM | 12 µM | 56 µM | > 1000 µM | –
15 | CC(=O)OC[C@H]1O[C@@H](n2cc(C(F)F)c(=O)[nH]c2=O)C[C@@H]1OC(C)=O | 14 µM | 25.1 µM | 83 µM | 17 µM | 14 µM | – | – | –
16 | O=c1[nH]c(=O)n([C@@H]2O[C@H](CO)[C@@H](O)[C@@H]2F)cc1C(F)(F)F | 17 µM | 1.7 µM | 304 µM | 0.83 µM | 29 µM | 14 µM | > 1000 µM | –
17 | CC(=O)OC[C@H]1O[C@@H](n2cc(C(F)(F)F)c(=O)[nH]c2=O)[C@@H](F)[C@@H]1OC(C)=O | 65 µM | 1.3 µM | 54 µM | 1.3 µM | 62 µM | – | – | –
18 | CC(=O)OC[C@H]1O[C@@H](n2cc(CF)c(=O)[nH]c2=O)C[C@@H]1OC(C)=O | 324 µM | > 100 µM | 3470 µM | > 100 µM | 976 µM | – | – | –
